Test results published in ChEMBL document CHEMBL3870311, “Synthesis and biological evaluation of C1-O-substituted-3-(3-butylamino-2-hydroxy-propoxy)-xanthen-9-one as topoisomerase IIα catalytic inhibitors” (Eur J Med Chem, 2016).
Structures can show the parent of a compound that is named as a salt. Calls of active or inactive are those of the source. No cut-off for these calls is given here.

Columns and labels:
[1] = target: T1, DNA topoisomerase 2-alpha (Homo sapiens, UniProt P11388); assay: Inhibition of topoisomerase-2 alpha catalytic activity in human T47D cells assessed as increase in free topoisomerase-2 alpha level at 50 uM after 2 hrs by Western blot method; type: cell-based
T1 sequence (P11388 whole entry): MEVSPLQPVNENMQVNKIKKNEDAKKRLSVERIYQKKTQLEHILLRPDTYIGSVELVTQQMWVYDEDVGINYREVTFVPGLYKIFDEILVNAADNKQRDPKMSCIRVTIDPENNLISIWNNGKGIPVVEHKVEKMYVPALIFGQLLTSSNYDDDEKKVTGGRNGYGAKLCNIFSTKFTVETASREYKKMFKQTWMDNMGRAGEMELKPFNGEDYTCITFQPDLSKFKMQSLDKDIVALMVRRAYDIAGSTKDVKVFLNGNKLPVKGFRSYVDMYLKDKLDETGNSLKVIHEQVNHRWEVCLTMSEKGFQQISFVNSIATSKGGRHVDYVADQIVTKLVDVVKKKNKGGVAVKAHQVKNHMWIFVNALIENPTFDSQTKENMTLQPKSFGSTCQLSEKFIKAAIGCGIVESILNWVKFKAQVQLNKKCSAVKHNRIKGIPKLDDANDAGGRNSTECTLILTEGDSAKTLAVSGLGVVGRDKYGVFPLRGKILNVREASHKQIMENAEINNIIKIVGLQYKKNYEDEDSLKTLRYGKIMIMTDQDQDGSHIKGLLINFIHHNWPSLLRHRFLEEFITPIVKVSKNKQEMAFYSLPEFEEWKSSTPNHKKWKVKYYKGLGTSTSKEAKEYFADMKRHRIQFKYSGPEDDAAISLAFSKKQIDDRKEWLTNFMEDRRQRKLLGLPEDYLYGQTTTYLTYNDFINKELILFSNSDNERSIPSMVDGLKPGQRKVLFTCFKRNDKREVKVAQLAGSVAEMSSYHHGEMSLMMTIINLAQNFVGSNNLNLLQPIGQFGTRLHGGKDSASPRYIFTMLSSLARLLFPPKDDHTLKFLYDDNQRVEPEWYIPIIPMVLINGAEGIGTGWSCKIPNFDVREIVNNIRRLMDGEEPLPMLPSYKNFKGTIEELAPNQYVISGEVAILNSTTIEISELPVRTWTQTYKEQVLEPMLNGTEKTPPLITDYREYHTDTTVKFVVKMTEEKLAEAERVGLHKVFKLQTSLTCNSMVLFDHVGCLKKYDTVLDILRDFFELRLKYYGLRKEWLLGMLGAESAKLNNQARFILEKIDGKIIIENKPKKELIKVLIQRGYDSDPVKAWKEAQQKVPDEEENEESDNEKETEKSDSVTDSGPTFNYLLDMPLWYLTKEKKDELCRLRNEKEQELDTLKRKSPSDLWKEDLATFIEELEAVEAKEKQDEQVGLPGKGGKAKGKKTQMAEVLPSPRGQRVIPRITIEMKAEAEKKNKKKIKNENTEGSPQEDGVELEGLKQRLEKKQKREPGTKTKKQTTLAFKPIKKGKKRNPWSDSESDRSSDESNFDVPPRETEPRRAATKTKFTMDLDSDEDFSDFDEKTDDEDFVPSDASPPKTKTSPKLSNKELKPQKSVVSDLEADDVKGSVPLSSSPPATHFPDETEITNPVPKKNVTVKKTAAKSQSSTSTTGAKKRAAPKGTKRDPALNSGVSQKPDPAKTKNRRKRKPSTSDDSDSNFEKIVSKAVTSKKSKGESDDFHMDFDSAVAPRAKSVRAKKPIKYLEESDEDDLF
In short: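 T47D cells (2 x 10^5 per well) seeded overnight, treated 2 h at 37 °C with 50 µM compound or etoposide in serum-free RPMI. Harvested cells washed in PBS, lysed in 62.5 mM Tris-HCl pH 6.8, 1 mM EDTA, 2% SDS with sonication; cleared supernatant run on 10% SDS-PAGE and free topo IIα detected by Western blot.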

[2] = Cytotoxicity against human T47D cells assessed as reduction in cell growth after 72 hrs by CCK8 assay; type: functional, cell-based
In short: (§1)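 Cells (2~4 x 10^4 per well) seeded overnight in media with 10% FBS, 37 °C, 5% CO₂, then exposed to graded compound concentrations for 72 h. CCK-8 solution added for a further 4 h; absorbance read at 450 nm. IC₅₀ from four-parameter logistic fit; adriamycin, etoposide and camptothecin as positive controls.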

[3] = Cytotoxicity against human HeLa cells assessed as reduction in cell growth after 72 hrs by CCK8 assay; type: functional, cell-based; in short: as §1
[4] = Cytotoxicity against human HCT15 cells assessed as reduction in cell growth after 72 hrs by CCK8 assay; type: functional, cell-based; details: HCT-15, 72 h; in short: as §1
[5] = Cytotoxicity against human NCI-N87 cells assessed as reduction in cell growth after 72 hrs by CCK8 assay; type: functional, cell-based; details: NCI-N87, 72 h; in short: as §1
[6] = target: T1, DNA topoisomerase 2-alpha; assay: Inhibition of human topoisomerase-2 alpha at 100 uM using supercoiled pBR322 DNA as substrate after 30 mins by agarose gel electrophoresis method relative to control
[7] = target: T1, DNA topoisomerase 2-alpha; assay: Inhibition of human topoisomerase-2 alpha at 20 uM using supercoiled pBR322 DNA as substrate after 30 mins by agarose gel electrophoresis relative to control

| Compound | inhibition [1] | IC50 [2] [nM] | IC50 [3] [nM] | IC50 [4] [nM] | IC50 [5] [nM] | inhibition [6] [%] | inhibition [7] [%] |
| --- | --- | --- | --- | --- | --- | --- | --- |
| CCCCNCC(O)COc1cc(OCCc2ccc(Cl)cc2)c2c(=O)c3ccccc3oc2c1 (configuration not stated) | Active | 630 | 1370 | 2130 | 3630 | 94.4 | 23 to 23.3 |
| CCCCNCC(O)COc1cc(OCC)c2c(=O)c3cccc(OC)c3oc2c1 (configuration not stated) |  | 4280 | 23500 | 10600 | 2240 | 10.7 |  |
| CCCCNCC(O)COc1cc(OCc2ccc(OC)cc2)c2c(=O)c3cccc(OC)c3oc2c1 (configuration not stated) |  | 1520 | 1820 | 2290 | 250 | 44.8 | 13.9 |
| COc1ccc(COc2cc(OCC3CO3)cc3oc4c(OC)cccc4c(=O)c23)cc1 (configuration not stated) |  | 7680 | 1740 | 420 | 1410 | 0 |  |
| O=c1c2ccccc2oc2cc(OCC3CO3)cc(OCCc3ccc(Cl)cc3)c12 (configuration not stated) |  | 970 | 4910 | 5270 | 2020 | 0 |  |
| CCCCCOc1cc(OCC(O)CNCCCC)cc2oc3ccccc3c(=O)c12 (configuration not stated) |  | 1270 | 2560 | 4580 | 60 | 29.4 |  |
| COc1cccc2c(=O)c3c(OCc4cccc(Cl)c4)cc(OCC4CO4)cc3oc12 (configuration not stated) |  | 1550 | 1700 | 170 | 950 | 1.7 |  |
| CCCCNCC(O)COc1cc(OCc2cccc(C(F)(F)F)c2)c2c(=O)c3cccc(OC)c3oc2c1 (configuration not stated) |  | 2000 | 2620 | 2620 | 1980 | 58.1 | 14.2 |
| CCCCNCC(O)COc1cc(OC(C)C)c2c(=O)c3ccccc3oc2c1 (configuration not stated) |  | 4710 | 36600 | 43400 | 2050 | 1.5 |  |
| CCCCNCC(O)COc1cc(OCCc2cccc(Cl)c2)c2c(=O)c3ccccc3oc2c1 (configuration not stated) | Active | 1720 | 2560 | 2280 | 380 | 46.2 | 16.6 |
| COc1cccc2c(=O)c3c(OCc4ccccc4)cc(OCC4CO4)cc3oc12 (configuration not stated) |  | 2020 | 1660 | 340 | 1750 | 3.3 |  |
| CCCCNCC(O)COc1cc(OCCCC)c2c(=O)c3ccccc3oc2c1 (configuration not stated) |  | 1540 | 2070 | 8610 | 1630 | 27.1 |  |
| CCCCOc1cc(OCC2CO2)cc2oc3c(OC)cccc3c(=O)c12 (configuration not stated) |  | 1630 | 1080 | 220 | 310 | 14.1 |  |
| CCCCNCC(O)COc1cc(OCc2cccc(OC)c2)c2c(=O)c3ccccc3oc2c1 (configuration not stated) |  | 2570 | 5860 | 1910 | 70 | 58.7 | 19.5 |
| O=c1c2ccccc2oc2cc(OCC3CO3)cc(OCc3cccc(Cl)c3)c12 (configuration not stated) |  | 3300 | 3570 | 1960 | 1890 | 0 |  |
| COc1cccc2c1C(=O)c1c(O)c3c(c(O)c1C2=O)C[C@@](O)(C(=O)CO)C[C@@H]3O[C@H]1C[C@H](N)[C@H](O)[C@H](C)O1 [DOXORUBICIN HYDROCHLORIDE] |  | 1420 | 1700 |  | 710 |  |  |
| CCCCNCC(O)COc1cc(OCc2cccc(Cl)c2)c2c(=O)c3cccc(OC)c3oc2c1 (configuration not stated) |  | 670 | 2400 | 1590 | 1160 | 45.4 | 6.3 |
| COc1cccc(COc2cc(OCC3CO3)cc3oc4c(OC)cccc4c(=O)c23)c1 (configuration not stated) |  | 4050 | 2430 | 350 | 1320 | 0 |  |
| CCCCOc1cc(OCC2CO2)cc2oc3ccccc3c(=O)c12 (configuration not stated) |  | 3750 | 1810 | 2450 | 4550 | 0 |  |
| CCOc1cc(OCC2CO2)cc2oc3ccccc3c(=O)c12 (configuration not stated) |  | 3600 | 800 | 3960 | 3910 | 0 |  |
| CCCCCOc1cc(OCC(O)CNCCCC)cc2oc3c(OC)cccc3c(=O)c12 (configuration not stated) |  | 780 | 3840 | 1810 | 480 | 36.3 | 9.5 |
| O=c1c2ccccc2oc2cc(OCC3CO3)cc(OCc3cccc(C(F)(F)F)c3)c12 (configuration not stated) |  | 2300 | 4280 | 5080 | 1360 | 0 |  |

| Compound | inhibition [1] | IC50 [2] [nM] | IC50 [3] [nM] | IC50 [4] [nM] | IC50 [5] [nM] | inhibition [6] [%] | inhibition [7] [%] |
| --- | --- | --- | --- | --- | --- | --- | --- |
| COc1cccc(COc2cc(OCC3CO3)cc3oc4ccccc4c(=O)c23)c1 (configuration not stated) |  | 3730 | 1570 | 1490 | 3260 | 0 |  |
| CCCCNCC(O)COc1cc(OCc2cccc(OC)c2)c2c(=O)c3cccc(OC)c3oc2c1 (configuration not stated) |  | 1360 | 2300 | 1740 | 1320 | 41.6 | 12.4 |
| COc1cccc2c(=O)c3c(OCCc4cccc(Cl)c4)cc(OCC4CO4)cc3oc12 (configuration not stated) |  | 2740 | 470 | 1080 | 1110 | 0 |  |
| CC(C)Oc1cc(OCC2CO2)cc2oc3ccccc3c(=O)c12 (configuration not stated) |  | 1940 | 1620 | 1630 | 290 | 0.1 |  |
| CCCCCOc1cc(OCC2CO2)cc2oc3ccccc3c(=O)c12 (configuration not stated) |  | > 50000 | 1790 | 3280 | 11000 | 0 |  |
| COc1cccc2c(=O)c3c(OCc4cccc(C(F)(F)F)c4)cc(OCC4CO4)cc3oc12 (configuration not stated) |  | 2870 | 4270 | 360 | 2240 | 0 |  |
| CCCCNCC(O)COc1cc(OCCCC)c2c(=O)c3cccc(OC)c3oc2c1 (configuration not stated) |  | 1130 | 7650 | 6020 | 1640 | 24.2 |  |
| COc1cccc2c(=O)c3c(OC(C)C)cc(OCC4CO4)cc3oc12 (configuration not stated) |  | 1750 | 1870 | 310 | 3120 | 1.5 |  |
| CCCCCOc1cc(OCC2CO2)cc2oc3c(OC)cccc3c(=O)c12 (configuration not stated) |  | 4570 | 4060 | 370 | 1690 | 5 |  |
| O=c1c2ccccc2oc2cc(OCC3CO3)cc(OCc3ccccc3)c12 (configuration not stated) |  | 3060 | 1920 | 1500 | 5070 | 0 |  |
| O=c1c2ccccc2oc2cc(OCC3CO3)cc(OCCc3cccc(Cl)c3)c12 (configuration not stated) |  | 1360 | 1460 | 4130 | 3180 | 0 |  |
| CCCCNCC(O)COc1cc(OC(C)C)c2c(=O)c3cccc(OC)c3oc2c1 (configuration not stated) |  | 2670 | 14400 | 9600 | 80 | 7.5 |  |
| CCCCNCC(O)COc1cc(OCc2ccccc2)c2c(=O)c3cccc(OC)c3oc2c1 (configuration not stated) |  | 2400 | 2250 | 2080 | 1230 | 51.6 | 11.1 |
| COc1cccc2c(=O)c3c(OCCc4ccc(Cl)cc4)cc(OCC4CO4)cc3oc12 (configuration not stated) |  | > 50000 | > 50000 | 45200 | 1490 | 0 |  |
| CCCCNCC(O)COc1cc(OCc2ccccc2)c2c(=O)c3ccccc3oc2c1 (configuration not stated) |  | 2810 | 7050 | 3090 | 1440 | 65.4 | 22.2 |
| CCCCNCC(O)COc1cc(OCC)c2c(=O)c3ccccc3oc2c1 (configuration not stated) |  | 7020 | > 50000 | 28200 | 1770 | 4.8 |  |
| CCCCNCC(O)COc1cc(OCc2cccc(Cl)c2)c2c(=O)c3ccccc3oc2c1 (configuration not stated) |  | 1170 | 2830 | 2240 | 170 | 56.3 | 22.4 |
| CCCCNCC(O)COc1cc(OCc2ccc(OC)cc2)c2c(=O)c3ccccc3oc2c1 (configuration not stated) |  | 1410 | 4810 | 2170 | 1800 | 55.9 | 21.1 |
| CCCCNCC(O)COc1cc(OCc2cccc(C(F)(F)F)c2)c2c(=O)c3ccccc3oc2c1 (configuration not stated) |  | 140 | 2260 | 2450 | 240 | 64.6 | 9.3 |
| CC[C@@]1(O)C(=O)OCc2c1cc1n(c2=O)Cc2cc3ccccc3nc2-1 [CAMPTOTHECIN] |  | 80 | 130 | 1.4 | 600 |  |  |
| COc1ccc(COc2cc(OCC3CO3)cc3oc4ccccc4c(=O)c23)cc1 (configuration not stated) |  | 2960 | 1580 | 1720 | 3730 | 0 |  |
| CCOc1cc(OCC2CO2)cc2oc3c(OC)cccc3c(=O)c12 (configuration not stated) |  | 830 | 1170 | 820 | 1190 | 2.5 |  |
